Measurements from different studies.
Compare with care: the assays were run in different laboratories.
Target: Serine/threonine-protein kinase 25 (STK25, Homo sapiens, UniProt O00506)

Compound | read-out | action | technique | tested at | quantity | value
Cc1nn(C)cc1-c1nc2c(N3CCN(Cc4ccc(Cl)cc4)CC3)c(Cl)cnc2[nH]1 | binding |  | competition with immobilised ligand | 1 µM | remaining binding | 70%
Nc1ncc(-c2nc(N3CCOCC3)nc(N3CCOCC3)n2)c(C(F)F)n1 | binding |  | competition with immobilised ligand | 10 µM | remaining binding | 93%
Cn1cc(-c2cccc(N3CCc4c(sc5c4CC(C)(C)C5)C3=O)c2CO)cc(Nc2ccncn2)c1=O | enzyme activity | inhibitor |  | 1 µM | inhibition | -13%
CC(C)(C)c1cc(C=C(C#N)C#N)cc(Br)c1O | enzyme activity | inhibitor |  | 0.5 µM | remaining activity | 102%
N#CC1(c2ccccn2)CCN(Cc2cc(C(=O)O)c(=O)n3ccccc23)CC1 | cell-free assay |  | competition with immobilised ligand | 1 µM | remaining binding | 100%
Cn1cc(-c2cc(F)cc(N3CCn4c(cc5c4CCCC5)C3=O)c2CO)cc(Nc2ccc(N3CCN(C4COC4)CC3)cn2)c1=O | enzyme activity | inhibitor |  | 0.1 µM | inhibition | 8%
O=c1[nH]c2ccccc2n1C1CCN(Cc2ccc(-c3[nH]c4cc5ncnc5cc4nc3-c3ccccc3)cc2)CC1 | cell-free assay |  |  | 0.5 µM | remaining signal | 89.8%
COc1ncccc1-c1cnn2ccc(N3CCN(C(=O)OC(C)C)CC3)nc12 | binding |  | competition with immobilised ligand | 1 µM | remaining binding | 65%
COCc1c(-c2cc3cc(C)cc(OC)c3s2)c2c(N)ncnn2c1CN1CCNC(=O)C1 | cell-free assay |  | competition with immobilised ligand | 1 µM | inhibition | 87%
Cn1cncc1[C@](O)(COc1ccc(C#N)cc1-c1ccc(OC(F)(F)F)cc1)c1ccc(C#N)cc1 | cell-free assay |  | competition with immobilised ligand | 1 µM | remaining binding | 91%
